Reference: ChEMBL document CHEMBL4699460, “Integrating DNA-encoded chemical libraries with virtual combinatorial library screening: Optimizing a PARP10 inhibitor” (Bioorg Med Chem Lett, 2020)

Legend:
[1] = molecular target: Protein mono-ADP-ribosyltransferase PARP14 (Homo sapiens) (UniProt Q460N5); experiment: (§1) Inhibition of N-terminal His-GST tagged human PARP14 (1470 to 1801 residues) expressed in baculovirus infected Sf9 cells assessed as reduction in NAD+-dependent ADP ribosylation using histone as substrate at 1 uM incubated for 1 hr in presence of biotinylated NAD+ and activated DNA by chemiluminescence based microplate reader assay relative to control
Chain of Protein mono-ADP-ribosyltransferase PARP14 (Homo sapiens) (Q460N5 whole entry, the tested form may be a part): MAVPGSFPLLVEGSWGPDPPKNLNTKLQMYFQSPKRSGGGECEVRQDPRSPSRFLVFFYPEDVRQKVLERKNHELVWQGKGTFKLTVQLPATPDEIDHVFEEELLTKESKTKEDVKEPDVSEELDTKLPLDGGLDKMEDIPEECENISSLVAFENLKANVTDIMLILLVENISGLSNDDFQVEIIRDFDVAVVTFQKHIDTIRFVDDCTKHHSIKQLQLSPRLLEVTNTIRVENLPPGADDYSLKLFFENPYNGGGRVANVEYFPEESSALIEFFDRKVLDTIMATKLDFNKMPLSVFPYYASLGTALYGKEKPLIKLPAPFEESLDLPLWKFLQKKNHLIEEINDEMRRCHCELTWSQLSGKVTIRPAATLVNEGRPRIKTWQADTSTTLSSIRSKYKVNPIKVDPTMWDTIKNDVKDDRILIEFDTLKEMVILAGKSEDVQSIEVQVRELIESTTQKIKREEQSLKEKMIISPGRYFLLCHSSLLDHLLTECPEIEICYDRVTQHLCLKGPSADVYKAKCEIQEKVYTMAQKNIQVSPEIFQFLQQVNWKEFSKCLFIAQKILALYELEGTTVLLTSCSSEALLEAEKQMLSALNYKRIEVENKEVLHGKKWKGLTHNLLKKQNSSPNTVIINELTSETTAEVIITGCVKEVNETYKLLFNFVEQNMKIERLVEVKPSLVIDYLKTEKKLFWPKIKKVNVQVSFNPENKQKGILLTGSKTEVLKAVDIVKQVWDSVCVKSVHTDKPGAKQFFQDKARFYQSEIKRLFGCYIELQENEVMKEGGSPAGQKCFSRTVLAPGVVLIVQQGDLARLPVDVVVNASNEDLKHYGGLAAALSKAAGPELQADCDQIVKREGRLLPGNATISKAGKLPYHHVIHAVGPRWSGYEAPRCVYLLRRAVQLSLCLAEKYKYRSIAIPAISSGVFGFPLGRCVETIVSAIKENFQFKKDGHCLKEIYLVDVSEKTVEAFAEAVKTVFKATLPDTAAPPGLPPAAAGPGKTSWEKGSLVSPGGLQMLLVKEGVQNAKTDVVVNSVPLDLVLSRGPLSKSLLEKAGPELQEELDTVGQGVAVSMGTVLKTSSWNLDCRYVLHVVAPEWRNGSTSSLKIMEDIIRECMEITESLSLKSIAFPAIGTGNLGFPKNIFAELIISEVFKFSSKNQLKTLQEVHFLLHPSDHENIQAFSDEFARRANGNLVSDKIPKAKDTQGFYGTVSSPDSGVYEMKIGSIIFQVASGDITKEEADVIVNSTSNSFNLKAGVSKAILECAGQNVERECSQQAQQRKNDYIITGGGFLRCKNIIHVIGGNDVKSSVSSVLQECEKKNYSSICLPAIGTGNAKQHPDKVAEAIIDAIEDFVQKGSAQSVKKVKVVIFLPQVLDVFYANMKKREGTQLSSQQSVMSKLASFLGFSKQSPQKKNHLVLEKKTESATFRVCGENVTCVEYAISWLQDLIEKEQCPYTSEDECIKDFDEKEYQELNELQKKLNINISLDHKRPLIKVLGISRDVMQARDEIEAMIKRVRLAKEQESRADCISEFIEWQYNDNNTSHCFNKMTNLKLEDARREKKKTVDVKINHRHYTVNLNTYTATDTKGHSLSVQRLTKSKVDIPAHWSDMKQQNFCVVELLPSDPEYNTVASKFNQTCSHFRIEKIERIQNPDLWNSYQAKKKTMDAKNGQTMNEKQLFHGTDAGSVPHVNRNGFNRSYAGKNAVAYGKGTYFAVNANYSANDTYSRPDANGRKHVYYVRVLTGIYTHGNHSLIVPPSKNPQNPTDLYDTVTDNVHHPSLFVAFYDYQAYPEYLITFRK

[2] = molecular target: T1, Protein mono-ADP-ribosyltransferase PARP10 (Homo sapiens) (UniProt Q53GL7); experiment: as §1, with “FLAG-tagged and C-terminal strep-tagged” for “His-GST tagged”, “PARP10 (805” for “PARP14 (1470”, “1025” for “1801”, “assay” for “assay relative to control”
T1 sequence (whole entry): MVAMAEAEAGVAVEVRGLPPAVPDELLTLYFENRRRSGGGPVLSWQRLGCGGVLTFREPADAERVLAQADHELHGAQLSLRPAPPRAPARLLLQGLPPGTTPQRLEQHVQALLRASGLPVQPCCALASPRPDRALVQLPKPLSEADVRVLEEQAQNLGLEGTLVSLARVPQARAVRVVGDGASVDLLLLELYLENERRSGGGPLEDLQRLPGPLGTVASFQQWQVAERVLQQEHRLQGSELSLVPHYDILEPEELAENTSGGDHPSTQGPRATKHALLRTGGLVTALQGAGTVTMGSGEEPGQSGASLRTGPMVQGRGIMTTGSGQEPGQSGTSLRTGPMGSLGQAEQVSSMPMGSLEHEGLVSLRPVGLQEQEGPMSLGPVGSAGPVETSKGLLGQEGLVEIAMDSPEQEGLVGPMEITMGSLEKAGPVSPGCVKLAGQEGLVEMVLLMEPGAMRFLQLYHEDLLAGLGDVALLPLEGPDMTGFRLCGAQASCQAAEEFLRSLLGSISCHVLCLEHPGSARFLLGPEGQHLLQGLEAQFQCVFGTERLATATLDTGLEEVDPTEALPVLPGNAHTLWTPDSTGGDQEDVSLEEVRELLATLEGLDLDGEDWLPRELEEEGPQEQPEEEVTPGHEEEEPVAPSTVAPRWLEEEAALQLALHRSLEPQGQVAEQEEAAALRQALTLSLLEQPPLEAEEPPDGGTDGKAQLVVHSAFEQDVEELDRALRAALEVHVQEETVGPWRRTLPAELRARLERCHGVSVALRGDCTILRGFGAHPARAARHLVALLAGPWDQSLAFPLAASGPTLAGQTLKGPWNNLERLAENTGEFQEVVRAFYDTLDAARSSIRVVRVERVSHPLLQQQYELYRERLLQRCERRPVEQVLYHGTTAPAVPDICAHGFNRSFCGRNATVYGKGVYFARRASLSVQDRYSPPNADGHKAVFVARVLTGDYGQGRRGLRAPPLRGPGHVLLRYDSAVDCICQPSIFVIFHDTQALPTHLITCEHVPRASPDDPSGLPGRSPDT

[3] = molecular target: T1, Protein mono-ADP-ribosyltransferase PARP10 (Homo sapiens); experiment: as §1, with “N-terminal FLAG-tagged and C-terminal strep-tagged” for “N-terminal His-GST tagged”, “human PARP10 (805” for “human PARP14 (1470”, “to 1025” for “to 1801”, “at 10” for “at 1”
[4] = molecular target: Protein mono-ADP-ribosyltransferase PARP14 (Homo sapiens) (UniProt Q460N5); experiment: as §1, with “at 10” for “at 1”
[5] = molecular target: T2, Protein mono-ADP-ribosyltransferase PARP10 (Homo sapiens, UniProt Q53GL7); experiment: Inhibition of N-terminal FLAG-tagged and C-terminal strep-tagged human PARP10 (805 to 1025 residues) expressed in baculovirus infected Sf9 cells assessed as reduction in NAD+-dependent ADP ribosylation using histone as substrate incubated for 1 hr in presence of biotinylated NAD+ and activated DNA by chemiluminescence based microplate reader assay
T2 sequence (Q53GL7 whole entry): T1 sequence (whole entry)
How it was run: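 The IC50 was derived from a concentration-dependent inhibition curve for PARP10 in the histone ADP-ribosylation assay.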

Row | Structure (SMILES) | inhibition [1] [%] | inhibition [2] [%] | inhibition [3] [%] | inhibition [4] [%] | IC50 [5] [µM]
1 | CC[C@H]1CN(C(=O)COc2cccc3c2CCCC3=O)CCN1C(=O)CCc1nc2ccccc2[nH]c1=O | 17 | 1 | 15 | – | –
2 | O=C1CCCc2c(OCC(=O)N3CCN(C(=O)CCc4nc5ccccc5[nH]c4=O)C[C@@H]3CO)cccc21 | 12 | 15 | 9 | – | –
3 | O=C(NC[C@@H]1CCCN1C(=O)CCc1nc2ccccc2[nH]c1=O)c1ccc2c(c1)CCCC2=O | 0 | 0 | 37 | 5 | –
4 | O=C1CCCc2cc(C(=O)N3C[C@@H]4C[C@H]3CN4C(=O)CCc3nc4ccccc4[nH]c3=O)ccc21 | 7 | 13 | 12 | – | –
5 | O=C(CCc1nc2ccccc2[nH]c1=O)NCC(=O)N1CCN(C(=O)Nc2ccc3c(c2)C(=O)CCC3)CC1 | 0 | 17 | 46 | – | 28
6 | O=C(COc1ccc2c(c1)CCCC2=O)NC[C@@H]1CCCN1C(=O)CCc1nc2ccccc2[nH]c1=O | 6 | 0 | 35 | 10 | –
7 | O=C(COc1ccc2c(c1)C(=O)CCC2)NC1CCN(C(=O)CCc2nc3ccccc3[nH]c2=O)CC1 | 27 | 11 | 16 | – | –
8 | O=C1CCCc2cc(C(=O)N3CCN(C(=O)CCc4nc5ccccc5[nH]c4=O)C[C@H]3CO)ccc21 | 0 | 13 | 4 | – | –
9 | O=C(CCc1nc2ccccc2[nH]c1=O)NCC(=O)N1CCN(C(=O)COc2cccc3c2CCCC3=O)CC1 | 2 | 13 | 10 | – | –
